In the library only some 1.5% were active in any assay of this set; here they are far more common.
PPC-1+TRAIL kill – compounds killing PPC-1 cancer cells with TRAIL present (potentiator screen, no TRAIL-free arm); PPC-1 cells + TRAIL, ATPLite viability luminescence; AID 1443; cell killing (% activity), % at 4 µM or 5 µM; 220,000 compounds, 0.41% hits;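 active means cell killing above 50% in the first pass at 4 µM, then a duplicate retest at 5 µM averaging 50% or more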;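 further: plate controls were cells with TRAIL plus DMSO for no effect and medium-only wells lacking cells for full effect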
FLuc inh counter – Photinus pyralis luciferase inhibition counter-screen; ATPLite firefly luciferase biochemical luminescence, 10 min; inhibition, % at 10 µM; 200,000 compounds, 1.5% hits; AID 1006;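 active means inhibition above about 50% when tested at 10 µM, limit read from the data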
Target sequence (P08659 whole entry, looked up): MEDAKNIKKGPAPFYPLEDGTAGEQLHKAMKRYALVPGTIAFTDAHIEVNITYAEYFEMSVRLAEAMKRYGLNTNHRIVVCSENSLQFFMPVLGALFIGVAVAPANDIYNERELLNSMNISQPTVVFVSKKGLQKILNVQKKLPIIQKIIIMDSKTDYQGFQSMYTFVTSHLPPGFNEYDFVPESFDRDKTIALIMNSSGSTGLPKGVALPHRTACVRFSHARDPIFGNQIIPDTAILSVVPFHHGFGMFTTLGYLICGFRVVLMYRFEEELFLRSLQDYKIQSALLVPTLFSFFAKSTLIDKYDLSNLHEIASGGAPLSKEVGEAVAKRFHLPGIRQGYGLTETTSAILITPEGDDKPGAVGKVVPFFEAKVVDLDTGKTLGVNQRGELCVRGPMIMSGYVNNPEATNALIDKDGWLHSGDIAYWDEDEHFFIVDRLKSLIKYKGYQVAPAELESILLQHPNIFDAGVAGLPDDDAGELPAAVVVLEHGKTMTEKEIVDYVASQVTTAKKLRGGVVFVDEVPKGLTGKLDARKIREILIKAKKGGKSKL
TRAIL sens C8 – sensitizes caspase-8 expressing cells to TRAIL. inhibition (viability loss, TRAIL sensitization), % at 10 µM. AID 624354. NB7+C8 cells + TRAIL, ATPlite viability luminescence. 360,000 compounds, 1% hits;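 active means compounds causing at least 50% loss of cell viability in the single-dose screen, relative to plate controls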
FLuc stim CS – firefly luciferase counter-screen for stimulation assays; 200,000 tested, under 10 active; AID 1027; activation factor at 10 µM; P08659; ATPlite luciferase biochemical, luminescence, 10 min; 0 = ATP-free wells, 1 = DMSO control;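 active means luciferase activation factor, scaled between plate controls, of at least 2 with compound at 10 µM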
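test system = cell-free luciferase reagent | medium = PBS as buffer for the ATP substrate | dosing = test compounds dosed from 2 mM stocks in 100% DMSO | incubation = 10 min at ambient temperature | detection = luminescence measurement of luciferase light output | benchmarks = low control with PBS replacing ATP, high control enzyme plus ATP without compound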
* hit, by the source's call; · = no result given.

SMILES	PPC-1+TRAIL kill	FLuc inh counter	TRAIL sens C8	FLuc stim CS
Cc1[nH]ccc(=O)c1OC1OC(CO)C(O)C(O)C1O (configuration not stated)	13.4	-2.1	-9.4	1
Cn1c(-c2ccccc2F)cc2onc(-c3ccccc3)c2c1=O	·	·	62.5*	·
CCc1ccc(-n2nc3cc(C)c(N)cc3n2)cc1	·	·	65.6*	·
O=Nc1ccc(NO)c2ccccc12	·	·	71.2*	·
COc1cccc(-n2cnnc2SCC(=O)NC2CC2)c1	·	·	-18.1	·
Cc1cc2sc3ccc(C#CC4(O)CCCCC4)cc3c(=O)c2cc1C	·	·	88.1*	·
Cc1cccc(/C=N/NC(=O)c2ccc3c(c2)OCCO3)c1O	·	·	75.8*	·
CC(=O)c1cccc(NC(=O)c2ccc3c(c2)CCCC3)c1	·	·	36.2	·
Oc1ccc(Br)cc1-c1ccnn1-c1ccccc1	·	·	13.2	·
O=C(c1ccccc1)c1coc(-c2ccccc2)c1	·	·	34.2	·
CCCCCCC[N+](CC)(CC)CCCCc1ccc(Cl)cc1	·	·	56.6*	·
COc1ccc(N/C=C\C(=O)c2ccc(C)cc2)cc1OC	10.3	16.1	4.0	0.8
CCN1CCCC1CNC(=O)CN(C)S(=O)(=O)c1ccc(Cl)cc1 (configuration not stated)	·	·	-4.7	·
O=C(Nc1ccc(F)cc1F)N1CCN(CCc2ccccc2)CC1	0.0	·	-10.9	·
CC(C)C(C)NC(=O)COn1nnc2ccc(S(=O)(=O)N3CCOCC3)cc21 (configuration not stated)	·	·	-7.5	·
COc1ccc(NC(=O)/C(Cl)=C(/Cl)S(=O)Cc2ccccc2)cn1 (configuration not stated)	1.8	-1.7	96.2*	1
CCOC(=O)C1=C(C)Nc2ccccc2N=C1NC(=O)C1CCN(C(=O)c2ccccc2C)CC1	·	·	-39.1	·
CC1CCCc2sc3ncn(N)c(=N)c3c21 (configuration not stated)	4.9	-3.8	5.4	1
C=CCOC(=O)/C(=C/c1cccc2ccccc12)NC(=O)c1ccccc1	14.4	2.4	-9.5	1
O=C1c2ccccc2S(=O)(=O)c2cc(N3CCOCC3)ccc21	·	·	66.4*	·
C(=N\n1cnnc1)/c1ccc(N2CCOCC2)cc1	-2.3	7.5	15.3	0.9
CCOC(=O)c1sc(NC(=O)C2CCC2)cc1C	33.0	50.1*	17.2	0.5
CN1/C(=C\C(=O)c2cccs2)Sc2ccccc21	27.5	81.9*	63.8*	0.2
CCOc1ccc(C(=O)NCCCCNC(=O)c2ccc(OCC)cc2)cc1	·	·	-10.8	·
Cc1ccccc1-c1cc2nc(-c3ccc([N+](=O)[O-])cc3)cc(=O)n2[nH]1	11.3	-0.5	0.4	1
SMILES	PPC-1+TRAIL kill	FLuc inh counter	TRAIL sens C8	FLuc stim CS
Cc1ccc(S(=O)(=O)N2CCN(C(=O)c3ccnn3C)CC2)cc1C	·	·	-21.6	·
CCCCn1c(N)c(N(CC)C(=O)c2cccc(OC)c2)c(=O)[nH]c1=O	10.6	-5.3	-6.5	1.1
COc1ccc(CN(CCC(c2ccccc2)c2ccc(OC(C)C)cc2)C(=O)CCl)cc1OC (configuration not stated)	3.9	-6.2	96.4*	1.1
CC(C)c1ccc(NC(=O)C2C3C=CC4(O3)C2C(=O)N(CCCN2CCOCC2)C4C(=O)NC2CCCCC2)cc1 (configuration not stated)	·	·	-6.4	·
COc1cccc(-c2noc(-c3cccs3)n2)c1	26.1	50.2*	20.5	0.5
O=C(O)c1cccc(NC(=O)c2ccc3c(c2)C(=O)N(CC2CCCO2)C3=O)c1 (configuration not stated)	3.9	50.9*	15.6	0.5
COc1ccc(-n2ncc3c(NC(C)C)ncnc32)cc1	46.9	77.0*	41.6	0.2
COc1ccc(-c2nn(-c3ccccc3)cc2/C=N/N=C(N)N)cc1OC	55.1*	-1.2	24.8	1
NC1(C#Cc2ccc3c(=O)c4ccccc4sc3c2)CCCCC1	·	·	12.3	·
C=CCn1c(C)cc(C(=O)COC(=O)[C@@H](NC(=O)c2ccccc2Cl)C(C)C)c1C	76.6*	96.5*	85.3*	0
CC(C)C(=O)Nc1nc2c(c(=O)[nH]1)CCCC2	-0.7	-4.0	10.4	1
CCN(C(=O)COC(=O)CSc1ccc(F)cc1)c1c(N)n(Cc2ccccc2)c(=O)[nH]c1=O	·	·	-15.2	·
CCn1nc(C)c(CN2CCc3c([nH]c4ccccc34)C2c2ccc(F)c(OC)c2)c1C (configuration not stated)	13.1	-3.5	-5.5	1
Cc1csc(NC(=O)NCC2CCCC(CNC(=O)Nc3nc(C)cs3)C2)n1 (configuration not stated)	·	·	1.1	·
O=C(/C=C/c1ccc(S(=O)(=O)NCc2ccco2)cc1)N1CCN(c2ccccc2)CC1	27.0	-2.6	4.5	1
O=C(NCCc1ccccc1)c1ccc2c(c1)OCO2	·	·	71.0*	·
COc1ccc(-c2ccc(CN3C(C(C)C)C(=O)N(Cc4cn(CC5CCCCC5)nn4)CCS3(=O)=O)cc2)cc1OC (configuration not stated)	·	·	-0.9	·
COc1ccc(C2C(C(=O)N3CC(C)CC(C)C3)c3ccccc3C(=O)N2C)cc1 (configuration not stated)	-0.2	-11.6	27.9	1.1
C=CCn1c(C)cc(C(=O)CN2NS(=O)(=O)c3ccccc3C2=O)c1C	9.5	55.4*	17.9	0.4
COc1ccc(C2NN=C(c3ccc(C)cc3)S2)cc1OC (configuration not stated)	30.7	78.9*	58.9*	0.2
N/C(=N\OC(=O)c1ccccc1[N+](=O)[O-])c1cccnc1	44.5	37.3	-14.9	0.6
O=C(Nc1nccs1)C1CCN(S(=O)(=O)c2c(Cl)cccc2Cl)CC1	-7.0	-4.1	4.9	1
COc1ccc(CCN2CC(C(=O)NCc3cn(C)nc3C)CCC2=O)cc1 (configuration not stated)	·	·	-14.8	·
CCn1nnnc1SCC(=O)Nc1nc2ccc(OC)cc2s1	46.7	6.9	-5.9	0.9
COc1ccc(C(=O)NCc2nnc(SCC(=O)NCCc3ccccc3)o2)cc1	·	·	-14.2	·
SMILES	PPC-1+TRAIL kill	FLuc inh counter	TRAIL sens C8	FLuc stim CS
Cc1cc(C)c2c(N)c(-c3nc4ccccc4[nH]3)sc2n1	-0.6	-10.4	-1.9	1.1
CS(=O)(=O)Nc1ccc(C(=O)NCCSCc2c(F)cccc2Cl)cc1	16.4	-3.2	2.2	1
CCc1ccc(-c2cc(C(=O)NCc3ccccn3)c3ccccc3n2)cc1	26.0	60.6*	59.8*	0.4
C[C@H](NC(=O)c1[nH]cnc1C(=O)Nc1ccc(CNC(=O)OC(C)(C)C)cc1)C(=O)OCc1ccccc1	-12.6	·	74.7*	·
O=C(/C=C\Nc1ccc2c(c1)OCO2)c1ccc(Cl)s1	37.0	87.1*	72.8*	0.1
Cc1cccc(/C(N)=N/OC(=O)CCC2CCCCC2)c1	10.6	53.5*	-2.6	0.5
O=C(CCl)N1CCN(S(=O)(=O)c2ccc3ccccc3c2)CC1	·	·	80.9*	·
COc1cccc(/C=C2\SC(=S)N(CCCC(=O)N(CCO)c3ccccc3)C2=O)c1	·	·	60.8*	·
CCOC(=O)c1cc(CC)sc1NC(=O)COC(=O)C1CCC1	·	·	-6.2	·
COc1ccc(C2C(=O)c3ccccc3C2=O)cc1	18.2	90.0*	31.1	0.1

High-throughput results: PubChem BioAssay, Sanford-Burnham Center for Chemical Genomics
